Assay results taken from ChEMBL document CHEMBL1154452, “First synthesis of novel spin-labeled derivatives of camptothecin as potential antineoplastic agents” (Eur J Med Chem, 2008).

Assays:
[1] = test system: T-24; assay: Growth inhibition of human T24 cells after 4 days by MTT assay; format: functional; set-up: concentration or dose not given beside the values
How it was run: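 After 4 days, MTT (5 mg/mL solution) added, 4 h further incubation, formazan dissolved in DMSO, absorbance read at 570 nm. Survival expressed as percent of untreated control wells; inhibition rates derived.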

[2] = Stability in human plasma assessed as level of lactone form of compound after 2 hrs by HPLC; format: ADME, cell-free; conditions: read-out: Activity
How it was run: (§1)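 Incubated in plasma at 37 °C; aliquots taken at 2, 4, 6, 8 and 24 h. Protein precipitated with cold acetonitrile (-20 °C) and removed by centrifugation. Supernatant stored at -20 °C, then analysed by C-18 HPLC (methanol/water/0.1% acetic acid) with detection at 254 nm. Percent lactone = lactone level at each time point relative to t = 0 h.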

[3] = Stability in human plasma assessed as level of lactone form of compound after 4 hrs by HPLC; format: ADME, cell-free; conditions: read-out: Activity; how it was run: as §1
[4] = Stability in human plasma assessed as level of lactone form of compound after 6 hrs by HPLC; format: ADME, cell-free; conditions: read-out: Activity; how it was run: as §1
[5] = Stability in human plasma assessed as level of lactone form of compound after 8 hrs by HPLC; format: ADME, cell-free; conditions: read-out: Activity; how it was run: as §1
[6] = Stability in human plasma assessed as level of lactone form of compound after 24 hrs by HPLC; format: ADME, cell-free; conditions: read-out: Activity; how it was run: as §1
[7] = Stability in mouse plasma assessed as level of lactone form of compound after 2 hrs by HPLC; format: ADME, cell-free; conditions: read-out: Activity; how it was run: as §1
[8] = Stability in mouse plasma assessed as level of lactone form of compound after 4 hrs by HPLC; format: ADME, cell-free; conditions: read-out: Activity; how it was run: as §1
[9] = Stability in mouse plasma assessed as level of lactone form of compound after 6 hrs by HPLC; format: ADME, cell-free; conditions: read-out: Activity; how it was run: as §1
[10] = Stability in mouse plasma assessed as level of lactone form of compound after 8 hrs by HPLC; format: ADME, cell-free; conditions: read-out: Activity; how it was run: as §1
[11] = Stability in mouse plasma assessed as level of lactone form of compound after 24 hrs by HPLC; format: ADME, cell-free; conditions: read-out: Activity; how it was run: as §1

In the case of `CC[C@@]1(OC(=O)[C@H](Cc2ccccc2)NC(=O)C2=CC(C)(C)N(O)C2(C)C)C(=O)OCc2c1cc1n(c2=O)Cc2cc3ccccc3nc2-1`, the “inhibition (INH)” value [1] is reported as 26.4%.
In the case of `CC[C@@]1(OC(=O)CNC(=O)C2=CC(C)(C)N(O)C2(C)C)C(=O)OCc2c1cc1n(c2=O)Cc2cc3ccccc3nc2-1`, the remaining at 2 h [2] is reported as 78.7%, the remaining at 4 h [3] is reported as 65.2% and the remaining at 6 h [4] is reported as 56.1%. It also gave a remaining at 8 h [5] of 34.4%, a remaining at 24 h [6] of 7.8% and a remaining at 2 h [7] of 76.3%. It also gave a remaining at 4 h [8] of 57.6%, a remaining at 6 h [9] of 43.9% and a remaining at 8 h [10] of 31.8%. The remaining at 24 h [11] was 10.8% and the “inhibition (INH)” value [1] was 34.5%.
With `CC[C@@]1(OC(=O)[C@H](CCSC)NC(=O)C2=CC(C)(C)N(O)C2(C)C)C(=O)OCc2c1cc1n(c2=O)Cc2cc3ccccc3nc2-1` the “inhibition (INH)” value [1] was 25.5%.
In the case of `CC[C@@]1(OC(=O)[C@H](C)NC(=O)C2=CC(C)(C)N(O)C2(C)C)C(=O)OCc2c1cc1n(c2=O)Cc2cc3ccccc3nc2-1`, the “inhibition (INH)” value [1] is reported as 25.9%.
`CC[C@@]1(O)C(=O)OCc2c1cc1n(c2=O)Cc2cc3ccccc3nc2-1` [CAMPTOTHECIN] showed a remaining at 2 h [2] of 61.4%, a remaining at 4 h [3] of 28.4% and a remaining at 6 h [4] of 19.4%. It also gave a remaining at 8 h [5] of 14.6%, a remaining at 24 h [6] of 3.8% and a remaining at 2 h [7] of 55.1%. It also gave a remaining at 4 h [8] of 40.5%, a remaining at 6 h [9] of 24.5% and a remaining at 8 h [10] of 10.9%. For the same molecule, the remaining at 24 h [11] was 5.3% and the “inhibition (INH)” value [1] was 15.4%.
With `CC[C@@]1(OC(=O)[C@H](CC(C)C)NC(=O)C2=CC(C)(C)N(O)C2(C)C)C(=O)OCc2c1cc1n(c2=O)Cc2cc3ccccc3nc2-1` the “inhibition (INH)” value [1] was 16.4%.
For `CCc1c2c(nc3ccc(OC(=O)N4CCC(N5CCCCC5)CC4)cc13)-c1cc3c(c(=O)n1C2)COC(=O)[C@]3(O)CC` [IRINOTECAN], the “inhibition (INH)” value [1] was 23.8%.
